Bioassay records as filed in PubChem BioAssay.
Most compounds without a hit are left out; they make up all but 1.8% or so of the library.
ARNT TACC3 PPI – ARNT/TACC3 interaction disruption; AlphaScreen His-ARNT PAS-B/GST-TACC3 binding, luminescence; TACC3 fragment carries E629A point mutation; hit rate 0.66% among 390,000; AID 623870; Q9Y6A5; inhibition, % at 9.99 µM;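 active = mean inhibition of replicates at least 50% and at least half of replicates each reaching 50%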;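 note: 0% = complete ARNT plus TACC3 wells and 100% = ARNT alone without TACC3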
CAL PDZ FP-1 – inhibitors of human CAL PDZ peptide binding | hit rate 0.02% among 330,000 | inhibition, % at 20 µM | purified CAL PDZ, TMR-peptide fluorescence polarization, 1 h | AID 504414 | Q9HD26;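 active = highest replicate inhibition of at least 40%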;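 note: plate controls were DMSO neutral control wells for no effect and unlabeled competitor peptide control wells for full effect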
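Material: tagged CAL PDZ domain; buffer or medium: 25 mM sodium phosphate pH 7.4, 150 mM NaCl, TCEP, IgG, Thesit; compound dosing: single point, 20 µM; schedule: 1 h incubation at room temperature before polarization reading; measured by: FP readout, S and P plane fluorescence; read-out basis: percent inhibition from loss of millipolarization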
GRK2 aptamer HTS – inhibitors of human GRK2 displacing RNA aptamer | P25098 | bead flow cytometry, FAM-aptamer displacement from GRK2 | inhibition of aptamer binding, % at 10 µM | hit rate 0.59% among 330,000 | AID 488847;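 active = inhibition of aptamer binding above 40%, roughly 3 SD of noise, on plates passing a quality check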;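 note: median bead fluorescence of bound FAM aptamer so fluorescent compounds give negative values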
Tn7 DDE FP – disrupts Tn7 cyclic peptide binding to fibrin D-Dimer-E complex. P02675. FP displacement of FITC-Tn7 peptide from fibrin DD(E); 0% = median of compound wells per plate. inhibition, % at 8.3 µM. hit rate 0.13% among 370,000;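 active = inhibition above the mean of compounds falling within the control limits plus 3 SD of them, cut at about 14% in these data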;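 note: 0% = plate median of compound wells and 100% = 10 µM Aha-Tn7 peptide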
Target sequence (P02675 whole entry, looked up): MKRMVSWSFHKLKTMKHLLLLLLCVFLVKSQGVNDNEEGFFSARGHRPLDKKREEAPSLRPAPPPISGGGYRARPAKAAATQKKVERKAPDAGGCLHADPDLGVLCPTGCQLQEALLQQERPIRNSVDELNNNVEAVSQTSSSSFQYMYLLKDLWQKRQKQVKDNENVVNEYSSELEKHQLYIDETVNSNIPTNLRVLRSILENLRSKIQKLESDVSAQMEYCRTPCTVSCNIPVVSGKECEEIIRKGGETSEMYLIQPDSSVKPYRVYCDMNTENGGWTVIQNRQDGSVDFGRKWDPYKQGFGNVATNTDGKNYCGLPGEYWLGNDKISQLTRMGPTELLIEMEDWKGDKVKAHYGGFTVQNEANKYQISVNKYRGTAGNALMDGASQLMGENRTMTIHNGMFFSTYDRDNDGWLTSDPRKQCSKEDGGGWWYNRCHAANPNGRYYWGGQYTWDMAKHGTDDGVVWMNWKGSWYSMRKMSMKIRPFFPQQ
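Test system – human fibrin DD(E) · Times – 10 min preincubation, 3 h with tracer, room temperature · Detection – fluorescence polarization of the labelled Tn7 tracer · Measure – percent inhibition normalized to high-control wells · Benchmarks – high control wells with 10 µM unlabelled Aha-Tn7 peptide (full inhibition) · Repeats – singlicate testing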
CAL PDZ FP-2 – blocks peptide binding to the human CAL PDZ domain; Q9HD26; purified CAL PDZ, TMR-peptide fluorescence polarization, 1 h; inhibition, % at 24.9 µM; hit rate 0.92% among 300,000; AID 602252;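 active = mean inhibition of at least 30% with at least half of replicates also reaching 30%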;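 note: 0% = DMSO neutral control and 100% = excess unlabeled competitor peptide PRC23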
DDE Tn6 FP inh – DD(E)-Tn6 binding inhibition, primary FP screen | Fibrin DD(E) TRITC-Tn6 fluorescence polarization displacement | inhibition, % at 8.3 µM | hit rate 0.21% among 370,000;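 active = inhibition above a per-campaign cutoff: mean of compounds within control limits plus 3 SD, cut at about 15% in these data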;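 note: 0% = median of all compound wells on the plate and 100% = blocking peptide control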
* marks the source's active call; other numbers are inactive results; · = not tested or not shown; + = active, no number; ! = a repeat was not active.

SMILES | ARNT TACC3 PPI | CAL PDZ FP-1 | GRK2 aptamer HTS | Tn7 DDE FP | CAL PDZ FP-2 | DDE Tn6 FP inh
CN(C)c1ccccc1-c1cc(NC=O)c2ncc(-c3cccc(C(F)(F)F)c3)n2c1 | · | · | · | -8 | · | 34*
CCOC(=O)CC[C@H]1CC[C@]2(CCCN(Cc3ccccc3)C2)O1 | · | · | · | 1 | · | 5
Cc1cc(C)cc(NC(=S)N2CCN(c3ncc(C(F)(F)F)cc3Cl)CC2)c1 | -5 | 1 | 0 | -6 | -23 | -1
Cc1ccc(S(=O)(=O)c2nc(NN(C)C)sc2Cl)cc1 | 5 | 9 | 0 | -4 | 120* | 3
Cc1occc1C(=O)N/N=C/c1ccc(-c2ccccc2)cc1 | · | -2 | 1 | 10 | 4 | -5
O=C(C[C@@H]1C[C@H]2c3cc(NC(=O)c4cccnc4)ccc3O[C@H]2[C@H](CO)O1)NCc1cccc(F)c1 | -2 | · | · | · | · | ·
COc1cccc(NC(=O)NCc2c(-c3ccccc3)noc2C)c1 | -4 | -1 | 0 | 5 | -2 | -6
CCNc1nc(C(=O)O)nc(N2CCOCC2)n1 | 79* | -1 | 0 | -1 | -2 | -5
CCCc1cn(CC[C@H]2CC[C@H](NC(=O)Nc3ccccc3F)[C@H](CO)O2)nn1 | -13 | · | · | · | · | ·
O=C(Cn1c2c(c(=O)n3ncnc13)CCC2)N/N=C/c1ccc(Cl)cc1 | 3 | -1 | 3 | -8 | 13 | 7
O=C(C1CC(=O)N(c2ccc3c(c2)OCCO3)C1)N1CCN(c2ccccc2)CC1 (stereo not given) | 0 | 0 | 2 | 7 | 47* | 4
COc1ccc(-c2csc(=NCCO)n2-c2ccccc2)cc1 | 24 | -1 | 2 | 0 | 62* | -6
Cc1ccc(C(=O)N[C@H](C(=O)OCc2nnc(-c3ccccc3)o2)C(C)C)cc1 | -3 | 0 | 0 | -2 | 50* | 3
O=C(O)C1C2C=CC(C2)C1C(=O)NCCCN1CCCC1=O (stereo not given) | -21 | 0 | 11 | -5 | · | -2
O=C(Cn1cnc(S(=O)(=O)N2CCCC2)c1)Nc1cccc(Br)c1 | 1 | -1 | 1 | -1 | 50* | 1
N#C[C@H]1[C@H](c2ccc(-c3ccccc3F)cc2)[C@@H](CO)N1C(=O)Cc1ccccc1 | 7 | · | · | · | · | ·
O=C(N/N=C/c1cc(Br)ccc1O)C(c1ccncc1)N1CCOCC1 (stereo not given) | 58* | -2 | 1 | -7 | -5 | -1
O=C1CCCC(=O)C1=Cc1c[nH]c2ccccc12 | -4 | -1 | 0 | -1 | 70* | -3
CC1=NS(=O)(=O)NC(C)(C)C1 | -3 | 0 | · | 3 | 5 | 5
O=C(NCC1CCCCC1)c1cccnc1 | -3 | 4 | 2 | -5 | 43* | 5
COc1ccc(NC(=O)Nc2ccc3c(c2)CC(=O)N([C@@H](C)CO)C[C@@H](C)[C@@H](CN(C)Cc2ccc(C(=O)Nc4ccccc4N)cc2)O3)cc1 | -11 | · | · | · | · | ·
O=C(COC(=O)c1ncc(Cl)c(Cl)c1Cl)NC(=O)c1ccccc1 | 18 | -3 | 0 | -3 | 1 | -7
CCN1CCN(c2ccc(S(=O)(=O)N3CCOCC3)cc2NC(=O)C2CCC(C(C)(C)C)CC2)CC1 (stereo not given) | · | -1 | · | 10 | 73* | 1
CCCC(=O)Nc1ccc(N2CCN(C(=O)CCC)CC2)cc1 | -1 | -1 | 1 | -1 | 39* | -3
Cc1ccc(NC(=O)C(OC(=O)c2ccccc2Cl)c2ccccc2)cc1Cl (stereo not given) | · | -1 | 0 | -8 | -5 | -1
SMILES | ARNT TACC3 PPI | CAL PDZ FP-1 | GRK2 aptamer HTS | Tn7 DDE FP | CAL PDZ FP-2 | DDE Tn6 FP inh
Cc1cc(=O)oc(C)c1C(=O)NCCc1ccc(F)cc1 | 3 | · | 0 | -2 | 39* | 11
CC(=O)N(C)C[C@H]1Oc2ncc(-c3cccnc3)cc2C(=O)N([C@@H](C)CO)C[C@H]1C | -5 | · | · | · | · | ·
O=C(Nc1ccccc1F)N[C@H]1CC[C@H](CCNS(=O)(=O)c2ccc(Cl)cc2)O[C@H]1CO | -2 | · | · | · | · | ·
C[C@@H]1CN([C@@H](C)CO)C(=O)c2cc(NC(=O)NC3CCCCC3)ccc2O[C@@H](C)CCCCO[C@H]1CN(C)Cc1ccc2c(c1)OCO2 | 2 | · | · | · | · | ·
C[C@H](CO)N1C[C@H](C)[C@H](CN(C)Cc2ccc3c(c2)OCO3)OCCCC[C@H](C)Oc2ccc(NC(=O)Nc3ccc(C(F)(F)F)cc3)cc2C1=O | 46* | · | · | · | · | ·
O=C(c1cc(COc2ccccc2)on1)N1CCCC(CN2CCOCC2)C1 (stereo not given) | 1 | -1 | 0 | 5 | 53* | 8
CNC[C@@H]1Oc2ccc(NS(=O)(=O)c3ccc(C)cc3)cc2CC(=O)N([C@@H](C)CO)C[C@@H]1C | -4 | · | · | · | · | ·
Cc1ccccc1Cn1cc(CN2[C@@H](Cc3ccccc3)COc3cc(Br)ccc3S2(=O)=O)nn1 | · | · | · | 3 | · | 0
CC(=NNC(=S)N1CC2CCC(CC2)C1)c1ccncn1 | 58* | -1 | · | -1 | -3 | -5
Cc1nnc(SCc2ccc3c(c2)OCO3)s1 | 9 | -1 | 0 | 0 | · | -2
N#CCCN(Cc1ccccc1)C(=O)c1cccs1 | -1 | 1 | 1 | -3 | + | -5
CC(C)CC#Cc1cnc2c(c1)C(=O)N([C@H](C)CO)C[C@@H](C)[C@@H](CN(C)C(=O)c1ccc(F)cc1)O2 | 3 | · | · | · | · | ·
N#CCCN(CCC#N)C(=O)C1c2ccccc2Oc2ccccc21 | 2 | 4 | 0 | 10 | 12 | 59*
Cc1[nH]n(-c2ccccc2)c(=O)c1/C=N/NC(=O)c1cccc([N+](=O)[O-])c1 | 31* | 0 | 0 | 2 | -4 | -4
COc1cc(SC)ccc1C(=O)NC1CCCCC1 | -2 | -1 | 0 | 6 | 47* | -3
COc1ccccc1NC(=S)N1CCN(C(=O)C2CCCO2)CC1 (stereo not given) | 38 | -2 | 6 | -2 | -1 | -2
CO[C@@H]1CN(C)C(=O)c2ccc(NC(=O)C3CC3)cc2OC[C@@H](C)N(C(=O)CN(C)C)C[C@H]1C | -1 | · | · | · | · | ·
COc1ccccc1NC(=O)/C(=C\c1cccnc1)NC(=O)c1ccc(C)cc1 | · | -1 | 1 | 4 | 42* | 0
O=C(Nc1nnc(C2=COCCO2)o1)c1cccc(Br)c1 | · | 0 | 0 | -1 | · | 1
COc1ccc(C(=O)N2CCC(C(=O)c3ccc(F)cc3)CC2)cc1 | 5 | -2 | 1 | -3 | 1 | 2
